# Rows were chosen to be rich in hits. Some 2.9% of all compounds tested hit in one or more screens of this group.
# SIAE primary: human SIAE inhibitors, primary screen, biochemical, fluorescence polarization, FP-Rh probe, 1536-well HTS; inhibition, % at 9.66 µM; AID 1053197, 2014; 0.69% of 370,000 active; Sialate O-acetylesterase (Homo sapiens), Q9HAT2; SIAE FP-Rh probe binding;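 active = inhibition above a cutoff: mean of compounds within the control limits plus 3 SD of those, cut at about 17% in these data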;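 note: 0% = plate median of compound wells and 100% = probe without SIAE protein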
# HTRA1 inh: HTRA1 serine protease inhibitors, primary screen, biochemical, fluorescence polarization, HTS; recombinant HTRA1, FP-rhodamine activity-based probe; inhibition, % at 5.96 µM; 0.5% of 340,000 active; AID 504803, 2011; in the data active = inhibition above about 36%;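 note: 0% = enzyme with DMSO and 100% = wells lacking enzyme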
# ATG4B inhibitor: ATG4B protease inhibitors, primary screen, biochemical, fluorescence, uHTS; ATG4B cleavage of LC3-PLA2, NBD-HPC fluorescence, 1 h; inhibition, % at 8.33 µM; 0.51% of 340,000 active; in the data active = inhibition above about 40%
# Target sequence (Q9Y4P1 whole entry, looked up): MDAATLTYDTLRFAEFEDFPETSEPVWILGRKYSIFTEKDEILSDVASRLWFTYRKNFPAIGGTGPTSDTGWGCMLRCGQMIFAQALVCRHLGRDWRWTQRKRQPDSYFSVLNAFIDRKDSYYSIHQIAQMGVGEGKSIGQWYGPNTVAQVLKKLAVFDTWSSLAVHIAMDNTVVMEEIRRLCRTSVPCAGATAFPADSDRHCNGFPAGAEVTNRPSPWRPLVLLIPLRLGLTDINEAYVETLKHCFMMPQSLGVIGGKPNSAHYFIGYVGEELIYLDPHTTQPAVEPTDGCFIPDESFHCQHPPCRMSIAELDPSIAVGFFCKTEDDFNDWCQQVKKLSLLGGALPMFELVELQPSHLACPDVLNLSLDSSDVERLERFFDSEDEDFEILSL
# ABHD4 inh: ABHD4 inhibitors, primary screen, biochemical, fluorescence polarization, mouse. 0.54% of 370,000 active. purified mABHD4, FP-Rh probe fluorescence polarization. inhibition, % at 8.92 µM. (Lyso)-N-acylphosphatidylethanolamine lipase (Mus musculus), Q8VD66;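 active = inhibition exceeding the mean over every tested compound plus 3 SD, cut at about 30% in these data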;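 note: 0% = plate median of compound wells and 100% = S159A mutant with DMSO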
# Target sequence (Q8VD66 whole entry, looked up): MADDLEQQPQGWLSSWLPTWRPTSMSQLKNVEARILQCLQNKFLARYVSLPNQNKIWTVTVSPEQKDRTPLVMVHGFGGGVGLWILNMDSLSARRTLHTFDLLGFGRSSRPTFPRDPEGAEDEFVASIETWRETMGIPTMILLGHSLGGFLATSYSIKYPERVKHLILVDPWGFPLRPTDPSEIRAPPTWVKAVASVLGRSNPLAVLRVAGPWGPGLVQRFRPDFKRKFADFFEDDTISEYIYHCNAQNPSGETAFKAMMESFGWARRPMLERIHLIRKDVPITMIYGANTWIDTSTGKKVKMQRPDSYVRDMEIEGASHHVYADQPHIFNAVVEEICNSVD
#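 Doses – 8.92 µM, single dose · Material – wild-type mouse ABHD4 protein · Replication – single well per compound (singlicate) · Measure – percent inhibition of probe binding, normalized to plate controls · Schedule – 45 min compound pre-incubation plus 60 min probe step, 25 °C · Detection – fluorescence polarization with parallel and perpendicular emission, 525/598 nm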
# TCR-CD3 inh: inhibitors of human TCR-CD3 interaction, primary screen, biochemical, fluorescence, TAMRA-labeled TCR probe; T-cell receptor (TCR); inhibition, % at 9.4 µM; 0.37% of 360,000 active; AID 651800, 2012; in the data active = inhibition above about 19%;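 note: recombinant mutant TCR 2C K166C tagged with TAMRA read by polarization; 0% = receptor in buffer alone and 100% = receptor with positive control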
# PRMT1 inh: PRMT1 methyltransferase inhibitors, primary screen, biochemical, fluorescence polarization. 1.3% of 370,000 active. recombinant PRMT1, activity-based probe fluorescence polarization. AID 652257, 2013. inhibition, % at 2.79 µM. Protein arginine N-methyltransferase 1 (Homo sapiens), Q99873;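 active = inhibition above about 21% made by adding two undisclosed values, limit read from the data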
# ATG4B confirm: ATG4B protease inhibitors, retest, confirmation, biochemical, fluorescence, single concentration | shares compounds with ATG4B inhibitor | ATG4B protease fluorescent substrate cleavage assay | inhibition, % at 8.33 µM | 92% of 320 active; in the data active = inhibition above about 39%
# PLA2 counter: PLA2 enzyme inhibition, counter-screen for ATG4B inhibitor project, biochemical, single concentration, uHTS hits. shares compounds with ATG4B inhibitor. purified PLA2, NBD-C6-HPC fluorescence, 45 min. inhibition, % at 8.33 µM. 66% of 1,600 active. AID 588402, 2011; in the data active = inhibition above about 50%
# * = called active by the depositor; nt = not tested or not shown.
SMILES,SIAE primary,HTRA1 inh,ATG4B inhibitor,ABHD4 inh,TCR-CD3 inh,PRMT1 inh,PLA2 counter,others
CC(C)(C)N(C=C(Cl)Cl)C(=O)NC1CCCCC1,-1.8,-1.8,0.9,-5.4,2.0,-0.8,nt,
Cc1cc(N/N=C/c2ccc(Cl)cc2Cl)nc(NCc2ccccc2)n1,-3.9,-19.4,85.5*,14.0,-8.4,3.5,87.5*,
CCn1c(C)c(C)c2cc(C(=O)N3CCc4ccccc4C3)ccc21,-15.2,-28.6,71.8*,-27.9,-10.2,5.7,73.8*,
Cc1cc(C)nc(SCc2ccc(C(=O)N/N=C3\CC(C)CC(C)(C)C3)cc2)n1 (centres undefined),-3.2,-52.3,47.3*,-15.6,-8.1,3.9,45.7,ATG4B confirm=75.7*
FC(F)(F)c1cccc(CNC(=S)Nc2ccccc2)c1,4.8,-7.8,48.6*,-5.0,8.7,-1.4,60.5*,
Cc1noc(C)c1CSc1nc2ccccc2c(=O)n1-c1ccc(Cl)cc1,-6.4,-10.7,70.6*,-11.1,7.2,0.6,70.3*,
Cc1cccc(C)c1OCc1cc(C(=O)N2CCN(c3ccccn3)CC2)no1,-1.2,2.7,57.0*,-2.0,1.7,2.5,53.0*,
Cc1cc(C)c(C2=NOC3c4ccccc4OCC23)c(C)c1 (centres undefined),-6.3,nt,nt,0.5,7.5,-2.4,nt,
CCN1CCN(c2nc3c(C)cccn3c(=O)c2/C=C(\C#N)S(=O)(=O)c2ccc(C)cc2)CC1,0.1,-11.1,66.7*,-8.8,-6.0,12.9,68.2*,
Cc1ccc(-c2nnc(Nc3ccc(CC(N)=O)cc3)c3ccccc23)cc1S(=O)(=O)NCCO,1.9,3.1,83.9*,-7.4,1.6,0.4,86.5*,
CCCCCCSc1cccc(-c2nc3ccc(Cl)cn3c2NCCCC)c1,-2.9,-2.3,-2.9,2.7,-1.5,0.3,nt,
COc1ccc(-n2c(SCC(=O)Nc3ccc(Oc4ccccc4)cc3)nnc2-c2cccnc2)cc1,-1.8,nt,nt,-3.1,nt,4.2,nt,
CC(=O)c1ccc(C(=O)N2CCCC(Nc3ccc(C(C)C)cc3)C2)s1 (centres undefined),-0.1,-1.2,49.1*,1.8,1.4,-2.6,55.9*,
N#CC1=C(N)OC2=C(C(=O)CC(c3ccco3)C2)C1c1ccc(OCc2c(F)cccc2Cl)cc1 (centres undefined),-9.7,-46.9,87.1*,-20.0,-3.8,-4.8,89.3*,
O=C(CSc1nc2ccccc2c(=O)n1Cc1ccccc1)Nc1ccc(Br)cc1C(=O)O,-26.3,-52.6,44.8*,-48.8,-1.9,4.2,38.8,ATG4B confirm=60.5*
O=C1/C(=C\c2ccco2)CCC/C1=C\c1ccco1,0.7,19.3,23.8,-5.4,1.2,21.7*,nt,
COc1ccc(N2C(=O)CC(N3CCN(c4ccc(Cl)cc4)CC3)C2=O)cc1 (centres undefined),-4.0,-4.1,-2.6,0.0,9.2,1.6,nt,
CC(=O)Nc1ccc(/C=N/NC(=O)c2cc(-c3ccco3)nc3ccccc23)cc1,-75.5,-25.5,-6.3,-49.5,2.2,3.4,nt,
Cn1c(=O)c(=O)n(C)c2cc(S(=O)(=O)N3CCN(c4ccccc4Cl)CC3)ccc21,2.0,nt,nt,3.2,nt,-5.0,nt,
O=C(NCc1ccccc1F)C1C2C=CC3(CN(Cc4ccccc4)C(=O)C13)O2 (centres undefined),-4.8,nt,nt,6.0,nt,3.0,nt,
CCN(CC)C(=O)CC[C@@H]1CC[C@]2(CCCN(Cc3ccccn3)C2)O1,4.8,nt,nt,1.8,nt,-2.3,nt,
Cc1ccc(N=C2SC(C(=O)Nc3ccc(OC(F)(F)F)cc3)C(N)=C2C(=O)Nc2c(C)cc(C)cc2C)cc1 (centres undefined),-135.2,-95.8,61.9*,-127.8,7.2,3.2,61.5*,
CCOc1cc(Br)c(Br)c(C=Nc2ccc(NC(C)=O)cc2)c1O,-5.8,9.8,66.2*,6.4,-4.4,3.0,54.5*,
Cc1ccc(S(=O)(=O)N2CCOCC2)cc1NC(=O)CSc1nc2ccccc2c(=O)n1Cc1ccccc1,-5.7,-16.6,-4.3,-0.1,-2.2,1.4,nt,
Cc1cc(Nc2ccccc2)nc(NCc2ccccc2)n1,-5.2,-11.0,6.0,21.5,-4.3,-0.1,nt,
SMILES,SIAE primary,HTRA1 inh,ATG4B inhibitor,ABHD4 inh,TCR-CD3 inh,PRMT1 inh,PLA2 counter,others
COc1cc(C(=O)NC2CCCCN(C)C2=O)cc(OC)c1OC (centres undefined),1.2,nt,nt,-2.9,8.4,-3.9,nt,
Cc1cccc(NC(=S)Nc2ccc(Oc3ccccc3)cc2)n1,-2.8,-6.0,44.4*,-5.1,-6.4,1.2,45.1,ATG4B confirm=66.7*
CCn1cc(C(=O)OCC(=O)c2cc(C)n(-c3ccc(OC(F)F)cc3)c2C)c(=O)c2ccc(C)nc21,4.9,-1.4,72.0*,5.3,0.9,-3.4,74.2*,
CCOC(=O)c1cccc(NC(=O)CN(C)S(=O)(=O)c2ccc(C)c(C)c2)c1,-5.0,nt,nt,-9.2,nt,7.6,nt,
COCC(C)OC(=O)/C(C#N)=C\c1coc2ccc(C)cc2c1=O (centres undefined),7.3,-7.8,61.8*,4.4,5.1,-2.6,49.0,
Cc1cc(N/N=C/c2ccc(F)cc2)nc(NCc2ccccc2)n1,0.2,nt,71.0*,7.3,-2.9,-2.5,63.6*,
C[C@@H]1CCN(C2CC2)S(=O)(=O)c2ccc(N3CC[C@@H](N(C)C)C3)cc2O1,1.9,nt,nt,-0.3,nt,0.6,nt,
COc1ccc(CNC(=O)c2sc3nc(C)c(Cl)c(C)c3c2N)cc1,-3.8,nt,nt,3.7,nt,9.2,nt,
C[C@H](O)[C@@H]1CN2CCc3ccc(-c4ccc5c(c4)OCO5)cc3[C@@H]2C[C@@H]1N(C)C(=O)Nc1ccccc1,-7.2,nt,nt,-9.7,nt,-2.0,nt,
COc1ccc(NC(=O)CSc2nnc(-c3ccccc3C)n2N)cc1OC,3.3,2.5,-1.1,0.3,-4.0,1.4,nt,
CCn1cc(C(=O)OCC(=O)c2cc(C)n(-c3ccccc3F)c2C)c(=O)c2ccc(C)nc21,6.9,-30.5,71.4*,-0.7,2.1,1.3,74.8*,
C=C(C)CSc1nnc(-c2cc(-c3ccc(OC)cc3)n[nH]2)n1N,-0.9,nt,nt,-1.5,nt,-2.3,nt,
COc1ccccc1NC(=O)NNC(=O)c1ccc(-c2ccccc2)cc1,0.0,-17.2,-6.0,-11.6,-0.8,-1.2,nt,
Cc1ccc(CN2CCCCC(NC(=O)Nc3ccccc3)C2=O)cc1 (centres undefined),3.7,nt,nt,1.8,nt,-4.3,nt,
CCOC(=O)[C@@]12CCC3=C1N(CCC3)C(=O)[C@H](CC(=O)NCc1cccc3ccccc13)C2,-0.9,nt,nt,-0.8,nt,1.1,nt,
N#Cc1ccccc1NC(=O)c1ccc2c(Cl)c3c(nc2c1)CCCC3,-0.3,-5.9,47.8*,-0.4,10.3,-3.2,48.8,
Cc1ccc(C(=O)NC2CCCCN(Cc3cccc(Cl)c3)C2=O)c(C)c1 (centres undefined),-1.1,nt,nt,3.3,nt,0.4,nt,

# Screens as filed in PubChem.
